The target in assay [1] is T1, Glucosyltransferase-SI (Streptococcus mutans serotype c (strain ATCC 700610 / UA159)) (UniProt P13470).
T1 sequence (whole entry): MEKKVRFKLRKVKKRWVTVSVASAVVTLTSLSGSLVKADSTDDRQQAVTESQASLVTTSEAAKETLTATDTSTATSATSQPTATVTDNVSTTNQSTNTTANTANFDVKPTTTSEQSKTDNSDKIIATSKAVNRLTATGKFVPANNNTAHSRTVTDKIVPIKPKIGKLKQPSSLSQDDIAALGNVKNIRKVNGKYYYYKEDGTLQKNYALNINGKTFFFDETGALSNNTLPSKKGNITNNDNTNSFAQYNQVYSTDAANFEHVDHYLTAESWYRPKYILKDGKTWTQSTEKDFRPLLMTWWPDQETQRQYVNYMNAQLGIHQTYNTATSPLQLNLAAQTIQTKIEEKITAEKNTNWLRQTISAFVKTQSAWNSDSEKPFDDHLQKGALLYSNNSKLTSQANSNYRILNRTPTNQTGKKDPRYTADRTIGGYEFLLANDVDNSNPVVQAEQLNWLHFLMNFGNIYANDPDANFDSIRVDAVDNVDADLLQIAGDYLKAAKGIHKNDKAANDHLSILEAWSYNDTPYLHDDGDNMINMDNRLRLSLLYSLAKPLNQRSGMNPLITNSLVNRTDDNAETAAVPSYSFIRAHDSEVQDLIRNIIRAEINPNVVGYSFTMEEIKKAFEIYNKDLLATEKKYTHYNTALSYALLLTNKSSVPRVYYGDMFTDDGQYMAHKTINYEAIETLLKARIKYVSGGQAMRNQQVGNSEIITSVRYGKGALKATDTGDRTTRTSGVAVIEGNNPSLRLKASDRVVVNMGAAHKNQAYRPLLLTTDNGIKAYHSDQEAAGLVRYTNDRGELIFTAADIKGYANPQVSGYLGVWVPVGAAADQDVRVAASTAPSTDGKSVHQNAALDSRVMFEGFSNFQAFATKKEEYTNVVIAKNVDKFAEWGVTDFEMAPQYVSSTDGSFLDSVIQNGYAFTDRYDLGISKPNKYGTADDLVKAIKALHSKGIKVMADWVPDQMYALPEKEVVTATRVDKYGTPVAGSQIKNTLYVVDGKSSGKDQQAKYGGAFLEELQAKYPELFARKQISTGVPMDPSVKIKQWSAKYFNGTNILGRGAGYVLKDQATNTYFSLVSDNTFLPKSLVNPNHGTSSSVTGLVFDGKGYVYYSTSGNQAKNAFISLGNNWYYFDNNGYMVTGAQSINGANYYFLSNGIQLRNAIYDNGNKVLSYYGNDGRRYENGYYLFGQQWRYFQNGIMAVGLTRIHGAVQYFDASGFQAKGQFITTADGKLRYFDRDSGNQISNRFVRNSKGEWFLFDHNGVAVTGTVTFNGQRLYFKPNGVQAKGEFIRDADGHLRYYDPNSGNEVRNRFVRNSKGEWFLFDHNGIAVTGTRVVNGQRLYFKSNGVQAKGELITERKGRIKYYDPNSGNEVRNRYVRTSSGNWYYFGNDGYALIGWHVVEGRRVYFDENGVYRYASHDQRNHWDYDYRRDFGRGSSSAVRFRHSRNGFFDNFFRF
The assay is described as follows: Inhibition of Wild-type Streptococcus mutans UA159 glucosyltransferase C at 50 uM by zymography. An outline of the steps: (§1)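 Compound (50 µM) added to overnight S. mutans UA159 wild-type cultures; Gtfs concentrated from supernatants, run on duplicate SDS-PAGE; second gel used for zymogram, glucan band intensity taken as Gtf activity.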

For assay [2], the target named is T2, Glucosyltransferase-I (Streptococcus mutans serotype c (strain ATCC 700610 / UA159)) (UniProt P08987).
T2 sequence (whole entry): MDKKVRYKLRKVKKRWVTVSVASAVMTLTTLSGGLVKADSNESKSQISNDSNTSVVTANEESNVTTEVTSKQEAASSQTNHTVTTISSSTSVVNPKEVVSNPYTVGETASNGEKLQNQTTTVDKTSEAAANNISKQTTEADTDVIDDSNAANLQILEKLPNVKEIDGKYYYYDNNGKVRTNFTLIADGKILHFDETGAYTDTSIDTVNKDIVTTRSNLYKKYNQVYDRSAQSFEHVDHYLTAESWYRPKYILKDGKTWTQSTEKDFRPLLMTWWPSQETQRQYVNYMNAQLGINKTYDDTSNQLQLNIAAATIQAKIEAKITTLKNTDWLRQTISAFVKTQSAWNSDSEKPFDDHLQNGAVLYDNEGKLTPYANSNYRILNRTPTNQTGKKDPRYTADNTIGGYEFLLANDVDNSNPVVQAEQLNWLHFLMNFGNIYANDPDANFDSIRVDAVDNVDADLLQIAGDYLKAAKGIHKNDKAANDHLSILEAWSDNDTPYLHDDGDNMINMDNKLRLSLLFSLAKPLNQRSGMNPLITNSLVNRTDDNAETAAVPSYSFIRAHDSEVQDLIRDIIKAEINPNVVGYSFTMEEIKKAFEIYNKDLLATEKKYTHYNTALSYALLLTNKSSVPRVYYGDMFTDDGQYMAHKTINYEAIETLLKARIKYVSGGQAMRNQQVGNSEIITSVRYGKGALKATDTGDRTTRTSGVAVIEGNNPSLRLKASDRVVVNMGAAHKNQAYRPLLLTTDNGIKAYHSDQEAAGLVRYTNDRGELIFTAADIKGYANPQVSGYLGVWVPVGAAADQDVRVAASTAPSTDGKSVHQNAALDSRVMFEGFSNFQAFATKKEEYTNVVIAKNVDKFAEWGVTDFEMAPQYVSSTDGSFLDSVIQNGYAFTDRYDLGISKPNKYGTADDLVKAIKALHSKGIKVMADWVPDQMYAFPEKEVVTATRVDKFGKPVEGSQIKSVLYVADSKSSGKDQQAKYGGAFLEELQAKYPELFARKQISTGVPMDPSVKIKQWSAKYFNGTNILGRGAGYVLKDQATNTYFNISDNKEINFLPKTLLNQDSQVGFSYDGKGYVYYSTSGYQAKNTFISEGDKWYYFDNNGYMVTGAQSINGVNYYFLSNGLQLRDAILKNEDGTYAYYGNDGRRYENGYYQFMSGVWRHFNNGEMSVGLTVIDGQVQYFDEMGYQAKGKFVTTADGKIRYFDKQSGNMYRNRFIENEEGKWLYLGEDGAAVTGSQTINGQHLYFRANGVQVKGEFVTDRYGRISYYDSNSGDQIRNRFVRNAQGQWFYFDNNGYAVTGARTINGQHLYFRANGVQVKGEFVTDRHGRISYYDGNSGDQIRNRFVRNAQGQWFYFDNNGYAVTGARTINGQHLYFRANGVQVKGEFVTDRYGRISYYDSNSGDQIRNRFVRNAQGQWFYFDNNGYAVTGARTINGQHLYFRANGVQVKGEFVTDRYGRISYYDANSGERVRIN
As to the kind of experiment: Inhibition of Wild-type Streptococcus mutans UA159 glucosyltransferase B at 50 uM by zymography. An outline of the steps: as §1

In assay [3] the test system is Streptococcus mutans. The assay is described as follows: Selectivity index, ratio of growth inhibition IC50 for Streptococcus mutans UA159 to biofilm inhibition IC50 for Streptococcus mutans UA159.

Active and inactive are the calls of the source. No cut-off for these calls is given here.

As for `O=C(/C=C/c1ccc(O)cc1O)c1cccc(O)c1` (stereo in doubt; 9a), the inhibition result in assay [1] and in assay [2] was “Active” in each case.

`O=C(/C=C/c1cc(O)c(O)cc1O)c1ccccc1O` (stereo in doubt; 18c): the inhibition entry in assay [1] and in assay [2] was “Active” throughout.

`O=C(/C=C\c1ccc(O)cc1O)c1ccc(O)cc1`: the inhibition result in assay [1] and in assay [2] was “Active” in each case. Also, the “Ratio IC50” value in assay [3] is 10.1.

Consider `O=C(/C=C\c1ccc(O)cc1O)c1cccc(O)c1`, for which the inhibition entry in assay [1] and in assay [2] was “Active” throughout. Also, the “Ratio IC50” value in assay [3] came out at 10.6.

As for `O=C(/C=C/c1ccc(O)cc1O)c1ccc(O)cc1`, the inhibition entry in assay [1] and in assay [2] was “Active” each time. In assay [3], the “Ratio IC50” value is listed as 6.6.

Source of the values: ChEMBL document CHEMBL3822431, “Hydroxychalcone inhibitors of Streptococcus mutans glucosyl transferases and biofilms as potential anticaries agents” (Bioorg Med Chem Lett, 2016).
